Source: ChEMBL document CHEMBL1131145, “Halogenated chalcones with high-affinity binding to P-glycoprotein: potential modulators of multidrug resistance” (J Med Chem, 1998)

How the values were obtained:
[1] = The maximal fluorescence quenching was determined using the Grafit program.
Method in brief: (§1)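 Tryptophan fluorescence excited at 295 nm, emission scanned 310–380 nm and integrated after buffer Raman subtraction. Chalcone titrated in successive additions up to 20 µM. Quenching corrected for inner-filter effect using N-acetyltryptophanamide. KD and ΔFmax obtained by curve fitting.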

[2] = The dissociation constant was measured as binding affinity to P-Glycoprotein C-terminal cytosolic domain using the grafit program.; method in brief: as §1

| Structure (SMILES) | maximal fluorescence quenching [1] [%] | Kd [2] [nM] |
| --- | --- | --- |
| O=C(/C=C/c1ccccc1)c1c(O)cc(O)cc1O [2',4',6-TRIHYDROXYCHALCONE] | 87.8 | – |
| O=C(/C=C/c1ccc(I)cc1)c1c(O)cc(O)cc1O | 86.6 | 250 |
| O=C(/C=C/c1ccc(Br)cc1)c1c(O)cc(O)cc1O [4-BROMO-2',4',6'-TRIHYDROXYCHALCONE] | 88.7 | 570 |
| O=C(/C=C/c1ccc(O)cc1)c1c(O)cc(O)cc1O [4,2',4',6'-TETRAHYDROXYCHALCONE] | 86.8 | 4800 |

Next, values leading:

| maximal fluorescence quenching [1] [%] | Kd [2] [nM] | Structure (SMILES) |
| --- | --- | --- |
| 88.1 | 3600 | O=C(/C=C/c1ccc(F)cc1)c1c(O)cc(O)cc1O [4-FLUORO-2',4',6'-TRIHYDROXYCHALCONE] |
| 85.5 | 2300 | COc1ccc(/C=C/C(=O)c2c(O)cc(O)cc2O)cc1 [4-METHOXYL-2',4',6'-TRIHYDROXYCHALCONE] |
| 80.1 | 1300 | O=C(/C=C/c1ccc(Cl)cc1)c1c(O)cc(O)cc1O [4-CHLORO-2',4',6'-TRIHYDROXYCHALCONE] |
